Measurements from different studies.
Protocols differ between the studies behind these lines.
Target: Mitogen-activated protein kinase 14 (MAPK14, Homo sapiens, UniProt Q16539)

Cc1ncc(C)n2nc(/C=C/c3nc(N4CCCC4)cc(N4CCOCC4)n3)nc12 — inhibition (enzyme activity; inhibitor; 10 µM): 0%
COc1ncccc1-c1cnn2ccc(N3CCN(C(=O)OC(C)C)CC3)nc12 — remaining binding (binding; competition with immobilised ligand; 1 µM): 94%
Cc1nn(C)cc1-c1nc2c(N3CCN(Cc4ccc(Cl)cc4)CC3)c(Cl)cnc2[nH]1 — remaining binding (binding; competition with immobilised ligand; 1 µM): 71%
COc1cc(Cl)c(C(=O)N[C@@H](CN[C@H]2CC[C@@H](N)CC2)Cc2ccc(C#N)cc2)cc1-c1ccc(CN[C@H](C)c2ccc(C)cc2)o1 — remaining activity (enzyme activity; inhibitor; 1 µM): 107%
CC(C)(C)c1cc(C=C(C#N)C#N)cc(Br)c1O — remaining activity (enzyme activity; inhibitor; 0.5 µM): 98.3%
Cn1cncc1[C@@](O)(COc1ccc(C#N)cc1-c1ccc(OC(F)(F)F)cc1)c1ccc(C#N)cc1 — remaining binding (cell-free assay; competition with immobilised ligand; 1 µM): 100%
O=C(Nc1cccnn1)N1CCN([C@@H]2CCOc3cc(C(F)(F)F)ccc32)CC1 — inhibition (enzyme activity; inhibitor; 20 µM): -20%
N#CC1(c2ccccn2)CCN(Cc2cc(C(=O)O)c(=O)n3ccccc23)CC1 — remaining binding (cell-free assay; competition with immobilised ligand; 1 µM): 100%
C#Cc1n[nH]c2c(-c3cn(C(C)c4ccccn4)c(=O)[nH]c3=O)cc(F)cc12 (stereo not shown) — inhibition (enzyme activity; inhibitor; 1 µM): -4.4%
O=c1[nH]c2ccccc2n1C1CCN(Cc2ccc(-c3[nH]c4cc5ncnc5cc4nc3-c3ccccc3)cc2)CC1 — remaining signal (cell-free assay; 0.5 µM): 99.7%
